From ChEMBL document CHEMBL1137631, “Artemisinin-resistant mutants of Toxoplasma gondii have altered calcium homeostasis” (Antimicrob Agents Chemother, 2007)
Calls of active or inactive are those of the source. The rule behind the calls is not given here.

Key:
Format in all cases: functional, organism-based
[1] = tested on: Toxoplasma gondii; assay: Increase in intracellular calcium level in artemisinin-resistant Toxoplasma gondii STL500-10A at 1 uM by fura-2-AM dye based fluorimetric method in presence of extracellular calcium
Method in brief: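 Freshly harvested tachyzoites loaded with 5.2 μM fura-2-AM in HEPES-buffered saline pH 7.4 plus 1.5% sucrose, 30 min at 26°C, washed; 2×10^7 cells/ml, room temperature, 1 mM extracellular CaCl2. 340/380 nm excitation ratio, 510 nm emission; [Ca2+]i calibrated with Ca2+-EGTA buffers; three independent experiments.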

[2] = tested on: Toxoplasma gondii; assay: Increase in intracellular calcium level in Toxoplasma gondii ATCC 50839 at 1 uM by fura-2-AM dye based fluorimetric method
Method in brief: (§1)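 Freshly harvested tachyzoites loaded with 5.2 μM fura-2-AM in HEPES-buffered saline pH 7.4 plus 1.5% sucrose, 30 min at 26°C, washed; 2×10^7 cells/ml, room temperature, no extracellular calcium (1 mM EGTA). Excitation 340/380 nm, emission 510 nm; [Ca2+]i calibrated with Ca2+-EGTA buffers after background subtraction; three independent experiments.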

[3] = tested on: Toxoplasma gondii; assay: Increase in intracellular calcium level in artemisinin-resistant Toxoplasma gondii KN200-6 at 1 uM by fura-2-AM dye based fluorimetric method; method in brief: as §1
[4] = tested on: Toxoplasma gondii; assay: Induction of […] MIC2 protein secretion in artemisinin-resistant Toxoplasma gondii STL500-10A at 10 uM treated for 10 mins by Western blot
Method in brief: (§2)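 Freshly egressed parasites in DMEM/HEPES with 3% FBS, treated 10 min at 18°C (1% ethanol vehicle), then 2 min at 37°C to secrete, chilled, centrifuged at 400 × g. Supernatant and pellet resolved by 15% SDS-PAGE, Western blotted with rabbit anti-MIC2 (1:10,000) and anti-β-galactosidase (1:300) antibodies.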

[5] = tested on: Toxoplasma gondii; assay: Induction of […] MIC2 protein secretion in Toxoplasma gondii ATCC 50839 at 10 uM treated for 10 mins by Western blot; method in brief: as §2
[6] = tested on: Toxoplasma gondii; assay: Increase in intracellular calcium level in artemisinin-resistant Toxoplasma gondii KN200-1 at 1 uM by fura-2-AM dye based fluorimetric method; method in brief: as §1
[7] = tested on: Toxoplasma gondii; assay: Increase in intracellular calcium level in artemisinin-resistant Toxoplasma gondii STL500-10A at 1 uM by fura-2-AM dye based fluorimetric method; method in brief: as §1
[8] = tested on: Toxoplasma gondii; assay: Induction of […] MIC2 protein secretion in artemisinin-resistant Toxoplasma gondii KN200-6 at 10 uM treated for 10 mins by Western blot; method in brief: as §2
[9] = tested on: Toxoplasma gondii; assay: Induction of […] MIC2 protein secretion in artemisinin-resistant Toxoplasma gondii A2
[10] = tested on: Toxoplasma gondii; assay: Induction of […] MIC2 protein secretion in artemisinin-resistant Toxoplasma gondii KN200-1 at 10 uM treated for 10 mins by Western blot; method in brief: as §2
[11] = tested on: Toxoplasma gondii; assay: Antiparasitic activity against artemisinin-resistant Toxoplasma gondii STL500-10A infected in HFF cells after 72 hrs by beta-galactosidase reporter gene assay
Method in brief: (§3)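 Tachyzoites inoculated into HFF monolayers, quadruplicate wells per sample; compounds 10 nM to 100 μM for 3 days at 37°C. Monolayers lysed 10 min at 50°C (HEPES pH 8.0, Triton X-100, DTT), then phosphate buffer pH 7.3 added, chlorophenol red-β-D-galactopyranoside substrate, A570 read.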

[12] = tested on: Toxoplasma gondii; assay: Antiparasitic activity against artemisinin-resistant Toxoplasma gondii KN200-1 infected in HFF cells after 72 hrs by beta-galactosidase reporter gene assay; method in brief: as §3
[13] = tested on: Toxoplasma gondii; assay: Antiparasitic activity against artemisinin-resistant Toxoplasma gondii KN200-6 infected in HFF cells after 72 hrs by beta-galactosidase reporter gene assay; method in brief: as §3
[14] = tested on: Toxoplasma gondii; assay: Antiparasitic activity against Toxoplasma gondii ATCC 50839 infected in HFF cells after 72 hrs by beta-galactosidase reporter gene assay; method in brief: as §3
[15] = tested on: Toxoplasma gondii; assay: Increase in intracellular calcium level in artemisinin-resistant Toxoplasma gondii KN200-1 at 20 uM by fura-2-AM dye based fluorimetric method; method in brief: as §1
[16] = tested on: Toxoplasma gondii; assay: Increase in intracellular calcium level in Toxoplasma gondii ATCC 50839 at 20 uM by fura-2-AM dye based fluorimetric method; method in brief: as §1
[17] = tested on: Toxoplasma gondii; assay: Increase in intracellular calcium level in artemisinin-resistant Toxoplasma gondii STL500-10A at 20 uM by fura-2-AM dye based fluorimetric method; method in brief: as §1
[18] = tested on: Toxoplasma gondii; assay: Increase in intracellular calcium level in artemisinin-resistant Toxoplasma gondii KN200-6 at 20 uM by fura-2-AM dye based fluorimetric method; method in brief: as §1
[19] = Toxoplasma gondii, ATCC 50839, HFF, 72 h, read-out: EC50
[20] = Toxoplasma gondii, STL500-10A, HFF, 72 h, read-out: EC50
[21] = Toxoplasma gondii, KN200-1, HFF, 72 h, read-out: EC50
[22] = Toxoplasma gondii, KN200-6, HFF, 72 h, read-out: EC50

For `C/C=C(/C)C(=O)O[C@H]1C(C)=C2[C@H]([C@@H]1OC(=O)CCCCCCC)[C@@](C)(OC(C)=O)C[C@H](OC(=O)CCC)[C@@]1(O)[C@H]2OC(=O)[C@@]1(C)O`, the Activity [1] was “Active”, the Activity [2] was “Active” and the Activity [3] was “Active”. For the same compound, the Activity [4] was “Active”, the Activity [5] was “Active” and the Activity [6] was “Active”. For the same compound, the Activity [7] was “Active”, the Activity [8] was “Active” and the Activity [9] was “Active”. The Activity [10] was “Active”.
`C[C@@H]1CC[C@H]2[C@H](C)CO[C@@H]3O[C@@]4(C)CC[C@@H]1[C@]32OO4` [9-EPI-10-DEOXOARTEMISININ] was tested, and the EC50 ([11]; hff) was “Active”, the EC50 ([12]; hff) was “Active” and the EC50 ([13]; hff) was “Active”.
In the case of `C[C@H]1[C@H](N2CCS(=O)(=O)CC2)O[C@@H]2O[C@@]3(C)CC[C@H]4[C@H](C)CC[C@@H]1[C@@]24OO3` [ARTEMIFONE], the EC50 [14, 19] is reported as 30 nM.
For `C[C@@H]1CC[C@H]2[C@@H](C)C(=O)O[C@@H]3O[C@@]4(C)CC[C@@H]1[C@]32OO4` [ARTEMISININ], the Activity [15] was “Active”, the EC90 ([11]; Toxoplasma gondii, STL500-10A, HFF, 72 h) was 4.77 µM and the EC50 [11, 20] was 1800 nM. For the same compound, the EC90 ([12]; Toxoplasma gondii, KN200-1, HFF, 72 h) was 6.85 µM, the EC50 [12, 21] was 1730 nM and the EC90 ([13]; Toxoplasma gondii, KN200-6, HFF, 72 h) was 8.55 µM. For the same compound, the EC50 [13, 22] was 1510 nM, the Activity [16] was “Active” and the Activity [17] was “Active”. The Activity [9] was “inactive”, the Activity [18] was “Active” and the EC90 ([14]; Toxoplasma gondii, ATCC 50839, HFF, 72 h) was 1240 nM. For the same compound, the EC50 [14, 19] was 800 nM.
`C[C@@H]1CC[C@H]2[C@@H](C)C(=O)O[C@@H]3O[C@@]4(C)CC[C@@H]1[C@]32O4` [DEOXYARTEMISININ] was tested, and the EC50 ([11]; hff) was “Not Active”, the EC50 ([12]; hff) was “Not Active” and the EC50 ([13]; hff) was “Not Active”. The EC50 ([14]; hff) was “Not Active”.
Work on `O=c1[nH]c(=O)n([C@H]2C[C@H](O)[C@@H](CO)O2)cc1F` [FLOXURIDINE] yielded an EC50 [11, 20] of 960 nM, an EC50 [12, 21] of 1130 nM and an EC50 [13, 22] of 1190 nM. The EC50 [14, 19] was 910 nM.
Compound `CCc1nc(N)nc(N)c1-c1ccc(Cl)cc1` [PYRIMETHAMINE] has an EC50 [11, 20] of 240 nM, an EC50 [12, 21] of 290 nM and an EC50 [13, 22] of 270 nM. The EC50 [14, 19] was 210 nM.
